Each block holds one molecule with its values, some of them ahead of it.
Experiments:
[1] = Concentration of compound that gives 50% of the maximum acceleration of lysis was determined by clot lysis assay using human plasma; type: functional
[2] = In vitro inhibition of thrombin-activatable fibrinolysis was determined against TAFIa enzyme by ECL assay
[3] = In vitro inhibition of purified Carboxypeptidase N (CPN) by spectrophotometric assay
[4] = target: Carboxypeptidase B2 (Homo sapiens) (UniProt Q96IY4); test: In vitro inhibition of activated thrombin-activatable fibrinolysis inhibitor (TAFIa) was determined by ECL enzyme assay
[5] = Tested in vivo for bleeding time in african green monkey when administered at a dose of 0.3 mg/kg iv bolus + 0.1 mg/(kg.min) continuous infusion; type: functional, Cercopithecidae
Method in brief: (§1)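 African green monkeys receive an iv bolus and then continuous infusion for 300 min, or vehicle. Template bleeding time is measured.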

[6] = Volume of distribution in rat; type: ADME, organism-based; conditions: in vivo, read-out: Vdss
[7] = Half life in dog; type: ADME, organism-based, Canis lupus familiaris; conditions: in vivo
[8] = Clearance in dog; type: ADME, organism-based, Canis lupus familiaris; conditions: in vivo
[9] = Tested in vivo for time-to-occlusion in jugular vein of african green monkey when administered at a dose of 0.3 mg/kg iv bolus + 0.1 mg/(kg.min) continuous infusion; type: functional, Cercopithecidae
Method in brief: (§2)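 African green monkey jugular vein model. Time-to-occlusion is recorded during iv bolus plus continuous infusion for 300 min; vehicle-treated animals are included.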

[10] = Clearance in rhesus; type: ADME, organism-based, Macaca mulatta; conditions: rhesus monkey, in vivo
[11] = Clearance in rat; type: ADME, organism-based; conditions: in vivo
[12] = Tested in vivo for bleeding time in african green monkey when administered along with saline; type: functional, Cercopithecidae; method in brief: as §1
[13] = Tested in vivo for time-to-occlusion in jugular vein of african green monkey when administered along with saline; type: functional, Cercopithecidae; method in brief: as §2
[14] = Bioavailability in dog; type: ADME, organism-based, Canis lupus familiaris; conditions: in vivo
[15] = Bioavailability in rat; type: ADME, organism-based; conditions: in vivo
[16] = Volume of distribution in rhesus; type: ADME, organism-based, Macaca mulatta; conditions: rhesus monkey, in vivo; read-out: Vdss
[17] = Tested in vivo for time-to-occlusion in jugular vein of african green monkey when administered at a dose of 0.05 mg/kg iv bolus + 0.02 mg/(kg.min) continuous infusion; type: functional, Cercopithecidae; method in brief: as §2
[18] = Half life in rat; type: ADME, organism-based; conditions: in vivo
[19] = Tested in vivo for time-to-occlusion in carotid artery of african green monkey when administered at a dose of 0.05 mg/kg iv bolus + 0.02 mg/(kg.min) continuous infusion; type: functional, Cercopithecidae
[20] = Tested in vivo for time-to-occlusion in carotid artery of african green monkey when administered along with saline; type: functional, Cercopithecidae
[21] = Tested in vivo for bleeding time in african green monkey when administered at a dose of 0.05 mg/kg iv bolus + 0.02 mg/(kg.min) continuous infusion; type: functional, Cercopithecidae; method in brief: as §1
[22] = Tested in vivo for time-to-occlusion in carotid artery of african green monkey when administered at a dose of 0.1 mg/kg iv bolus + 0.03 mg/(kg.min) continuous infusion; type: functional, Cercopithecidae
[23] = Tested in vivo for bleeding time in african green monkey when administered at a dose of 0.1 mg/kg iv bolus + 0.03 mg/(kg.min) continuous infusion; type: functional, Cercopithecidae; method in brief: as §1
[24] = Tested in vivo for bleeding time in african green monkey when administered at a dose of 0.03 mg/kg iv bolus + 0.01 mg/(kg.min) continuous infusion; type: functional, Cercopithecidae; method in brief: as §1
[25] = Volume of distribution in dog; type: ADME, organism-based, Canis lupus familiaris; conditions: in vivo, read-out: Vdss
[26] = Tested in vivo for time-to-occlusion in carotid artery of african green monkey when administered at a dose of 0.3 mg/kg iv bolus + 0.1 mg/(kg.min) continuous infusion; type: functional, Cercopithecidae
[27] = Half life in rhesus; type: ADME, organism-based, Macaca mulatta; conditions: rhesus monkey, in vivo
[28] = Tested in vivo for time-to-occlusion in carotid artery of african green monkey when administered at a dose of 0.03 mg/kg iv bolus + 0.01 mg/(kg.min) continuous infusion; type: functional, Cercopithecidae
[29] = Tested in vivo for time-to-occlusion in jugular vein of african green monkey when administered at a dose of 0.1 mg/kg iv bolus + 0.03 mg/(kg.min) continuous infusion; type: functional, Cercopithecidae; method in brief: as §2
[30] = Bioavailability in rhesus; type: ADME, organism-based, Macaca mulatta; conditions: rhesus monkey, in vivo
[31] = Tested in vivo for time-to-occlusion in jugular vein of african green monkey when administered at a dose of 0.03 mg/kg iv bolus + 0.01 mg/(kg.min) continuous infusion; type: functional, Cercopithecidae; method in brief: as §2

IC50 [2]: 5 nM
Compound: CC(C)CCn1cnc(C(Cc2ccc(N)nc2)C(=O)O)c1 (racemic)
CLT50 [1]: 0.12 µM

Compound: O=C(O)CC(Cc1ccccc1)C(=O)O (centres undefined)
CLT50 [1]: >50 µM

IC50 [3]: > 50000 nM
IC50 [4]: 28 nM
Compound: Nc1ccc(CC(C(=O)O)c2cn(Cc3ccccc3)cn2)cn1 (centres undefined)
CLT50 [1]: 0.74 µM

Vd [6]: 1.36 L/kg
half-life [7]: 36 min
clearance [8]: 6.1 mL/min/kg
clearance [10]: 6.1 mL/min/kg
clearance [11]: 32 mL/min/kg
IC50 [3]: > 50000 nM
bioavailability [14]: 38%
bioavailability [15]: 47%
Vd [16]: 0.26 L/kg
half-life [18]: 66 min
Vd [25]: 0.28 L/kg
IC50 [2]: 2 nM
half-life [27]: 48 min
bioavailability [30]: 12%
Compound: CC(C)CCn1cnc(C(Cc2ccc(N)nc2)C(=O)O)c1 (stereo in doubt; 10j(-))
Bleeding time [5]: 2.9 min
TTO [9]: 216 min
CLT50 [1]: 0.056 µM
Bleeding time [12]: 2 min
TTO [13]: 96 min
TTO [17]: 147 min
TTO [19]: 62 min
TTO [20]: 51 min
Bleeding time [21]: 2.2 min
TTO [22]: 52 min
Bleeding time [23]: 2.3 min
Bleeding time [24]: 2 min
TTO [26]: 85 min
TTO [28]: 61 min
TTO [29]: 171 min
TTO [31]: 128 min

IC50 [3]: > 50000 nM
Compound: CC(C)n1cnc(C(Cc2ccc(N)nc2)C(=O)O)c1 (centres undefined)
CLT50 [1]: 1.06 µM

IC50 [3]: > 50000 nM
IC50 [4]: > 100000 nM
Compound: O=C(O)C(Cc1ccccc1)c1c[nH]cn1 (centres undefined)
CLT50 [1]: >50 µM

IC50 [3]: > 50000 nM
IC50 [2]: 1800 nM
Compound: Nc1ccc(CC(C(=O)O)c2c[nH]cn2)cn1 (stereo in doubt; 10b(+))
CLT50 [1]: >10 µM

IC50 [2]: 80 nM
Compound: Nc1ccc(CC(C(=O)O)c2c[nH]cn2)cn1 (racemic)
CLT50 [1]: 0.97 µM

IC50 [3]: > 50000 nM
Compound: Cn1cnc(C(Cc2ccc(N)nc2)C(=O)O)c1 (centres undefined)
CLT50 [1]: 0.42 µM

IC50 [2]: 40 nM
Compound: Nc1ccc(CC(C(=O)O)c2c[nH]cn2)cn1 (single isomer, unassigned; (-))
CLT50 [1]: 0.5 µM

IC50 [3]: > 50000 nM
Compound: CCn1cnc(C(Cc2ccc(N)nc2)C(=O)O)c1 (centres undefined)
CLT50 [1]: 0.65 µM

IC50 [3]: > 50000 nM
Compound: CCCCn1cnc(C(Cc2ccc(N)nc2)C(=O)O)c1 (centres undefined)
CLT50 [1]: 0.15 µM
